ChEMBL document CHEMBL1134652, “N-Methyl scan of somatostatin octapeptide agonists produces interesting effects on receptor subtype specificity” (J Med Chem, 2001)
Where a SMILES comes first, the peptide text is derived from it. Bridges are numbered along the chain shown (N, C = ends). [ ]: non-standard residue; d: D form. NMeY = CN[C@@H](Cc1ccc(O)cc1)C(=O)O; NMeT = CN[C@H](C(=O)O)[C@@H](C)O; NMeK = CN[C@@H](CCCCN)C(=O)O; NMeC = CN[C@@H](CS)C(=O)O

Legend:
Rattus norvegicus = species: Rattus norvegicus; experiment: in vitro Agonist activity (inhibition of growth hormone release) on cultured rat pituitary cells; assay type: functional, cell-based; conditions: Pituitary gland cell
How it was run: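 Anterior pituitary cells from adult male rats were dispersed with trypsin/DNase and cultured 4–5 days at about 200 000 cells/well. GH in the medium was measured by double-antibody RIA.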

[1] = target: Somatostatin receptor type 1 (Homo sapiens, UniProt P30872); experiment: Binding affinity was determined on cloned human somatostatin receptor-1 (hsst1)
Sequence of Somatostatin receptor type 1 (P30872 whole entry): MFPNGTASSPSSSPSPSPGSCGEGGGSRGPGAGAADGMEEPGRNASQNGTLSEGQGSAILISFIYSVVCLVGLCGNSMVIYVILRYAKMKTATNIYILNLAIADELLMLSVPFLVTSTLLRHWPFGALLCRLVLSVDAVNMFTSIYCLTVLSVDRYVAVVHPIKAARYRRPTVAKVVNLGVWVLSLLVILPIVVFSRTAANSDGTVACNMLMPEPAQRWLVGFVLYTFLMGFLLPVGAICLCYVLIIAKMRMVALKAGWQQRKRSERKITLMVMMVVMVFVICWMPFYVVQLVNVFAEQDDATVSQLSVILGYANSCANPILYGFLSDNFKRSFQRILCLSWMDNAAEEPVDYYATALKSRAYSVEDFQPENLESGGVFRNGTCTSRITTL
How it was run: (§1)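 Membranes from CHO-K1 cells stably transfected with human sst1, sst2 or sst4 (calcium phosphate, G418 selection), resuspended in 10 mM Tris-HCl. Filtered on GF/C; nonspecific binding measured with 1.0 μM SRIF. Kd from concentration-dependent displacement.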

[2] = target: Somatostatin receptor type 4 (Homo sapiens, UniProt P31391); experiment: Binding affinity was determined on cloned human somatostatin receptor-1 (hsst4)
Sequence of Somatostatin receptor type 4 (P31391 whole entry): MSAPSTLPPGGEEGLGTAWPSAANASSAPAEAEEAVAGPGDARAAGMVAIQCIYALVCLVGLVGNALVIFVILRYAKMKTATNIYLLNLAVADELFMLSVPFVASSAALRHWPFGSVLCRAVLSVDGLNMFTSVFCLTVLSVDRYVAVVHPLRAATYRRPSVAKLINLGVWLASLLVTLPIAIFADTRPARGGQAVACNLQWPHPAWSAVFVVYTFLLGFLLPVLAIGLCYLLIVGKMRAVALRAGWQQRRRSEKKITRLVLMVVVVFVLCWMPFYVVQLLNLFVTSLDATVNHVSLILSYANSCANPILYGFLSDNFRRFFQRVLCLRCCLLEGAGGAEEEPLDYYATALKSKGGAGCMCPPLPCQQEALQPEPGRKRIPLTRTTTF
How it was run: as §1, with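 “Tris-HCl. Incubated 30 min at 37 °C with 0.05 nM [125I]Tyr11-SRIF (sst1, sst4) or [125I]MK-678 (sst2) in HEPES pH 7.4 with BSA, MgCl2 and protease inhibitors.” for “Tris-HCl.”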

[3] = target: Somatostatin receptor type 5 (Homo sapiens, UniProt P35346); experiment: Binding affinity was determined on cloned human somatostatin receptor-1 (hsst5)
Sequence of Somatostatin receptor type 5 (P35346 whole entry): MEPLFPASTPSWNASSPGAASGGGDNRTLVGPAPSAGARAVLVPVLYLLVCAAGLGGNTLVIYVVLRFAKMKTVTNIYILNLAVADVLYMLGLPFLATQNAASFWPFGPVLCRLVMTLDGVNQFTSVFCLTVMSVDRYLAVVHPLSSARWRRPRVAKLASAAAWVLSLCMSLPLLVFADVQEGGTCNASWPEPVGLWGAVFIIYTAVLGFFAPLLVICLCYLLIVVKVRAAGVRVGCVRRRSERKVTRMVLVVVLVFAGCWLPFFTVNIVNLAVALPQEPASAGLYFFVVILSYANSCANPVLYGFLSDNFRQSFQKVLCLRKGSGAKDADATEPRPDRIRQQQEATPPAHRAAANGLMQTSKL

[4] = target: Somatostatin receptor type 2 (Homo sapiens, UniProt P30874); experiment: Binding affinity was determined on cloned human somatostatin receptor-1 (hsst2); how it was run: as §1
Sequence of Somatostatin receptor type 2 (P30874 whole entry): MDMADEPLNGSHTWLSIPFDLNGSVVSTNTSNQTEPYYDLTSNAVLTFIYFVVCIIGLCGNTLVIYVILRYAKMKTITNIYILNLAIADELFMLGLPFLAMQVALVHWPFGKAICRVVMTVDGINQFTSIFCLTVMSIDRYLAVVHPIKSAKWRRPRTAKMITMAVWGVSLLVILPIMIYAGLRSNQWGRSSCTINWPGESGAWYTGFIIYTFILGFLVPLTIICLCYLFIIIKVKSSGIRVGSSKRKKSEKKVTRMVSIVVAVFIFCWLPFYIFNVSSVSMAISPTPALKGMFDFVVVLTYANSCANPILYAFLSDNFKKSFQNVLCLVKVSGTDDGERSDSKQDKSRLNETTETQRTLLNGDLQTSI

[5] = target: Somatostatin receptor type 3 (Homo sapiens, UniProt P32745); experiment: Binding affinity was determined on cloned human somatostatin receptor-1 (hsst3)
Sequence of Somatostatin receptor type 3 (P32745 whole entry): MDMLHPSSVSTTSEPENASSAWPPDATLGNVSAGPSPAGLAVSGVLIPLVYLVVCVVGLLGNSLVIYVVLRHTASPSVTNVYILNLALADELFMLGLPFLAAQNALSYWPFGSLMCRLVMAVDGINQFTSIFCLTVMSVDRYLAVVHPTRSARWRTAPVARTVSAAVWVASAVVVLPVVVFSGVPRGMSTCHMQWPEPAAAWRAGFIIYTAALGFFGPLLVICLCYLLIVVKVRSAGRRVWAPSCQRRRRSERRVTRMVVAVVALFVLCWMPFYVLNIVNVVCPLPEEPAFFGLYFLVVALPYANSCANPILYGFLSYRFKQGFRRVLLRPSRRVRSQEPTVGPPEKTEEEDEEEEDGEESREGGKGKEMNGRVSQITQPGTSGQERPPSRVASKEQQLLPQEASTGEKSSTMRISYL

C[C@@H](O)[C@@H]1NC(=O)[C@H](CCCCN)NC(=O)[C@@H](Cc2c[nH]c3ccccc23)NC(=O)[C@H](Cc2ccccc2)NC(=O)[C@@H](NC(=O)[C@H](N)Cc2ccccc2)CSSC[C@@H](C(=O)N(C)[C@H](C(N)=O)[C@@H](C)O)NC1=O
IC50 (Rattus norvegicus): 0.0288 µM

C[C@@H](O)[C@H](NC(=O)[C@@H]1CSSC[C@H](N(C)C(=O)[C@H](N)Cc2ccccc2)C(=O)N[C@@H](Cc2ccccc2)C(=O)N[C@H](Cc2c[nH]c3ccccc23)C(=O)N[C@@H](CCCCN)C(=O)N[C@@H]([C@@H](C)O)C(=O)N1)C(N)=O
IC50 (Rattus norvegicus): 0.00036 µM

CN[C@H](Cc1ccccc1)C(=O)N[C@H]1CSSC[C@@H](C(=O)N[C@H](C(N)=O)[C@@H](C)O)NC(=O)[C@H]([C@@H](C)O)NC(=O)[C@H](CCCCN)NC(=O)[C@@H](Cc2c[nH]c3ccccc23)NC(=O)[C@H](Cc2ccccc2)NC1=O
Kd [1]: 0.316 µM
Kd [2]: > 1 µM
Kd [3]: 0.00489 µM
Kd [4]: 0.00103 µM
Kd [5]: 0.0179 µM

C[C@@H](O)[C@H](NC(=O)[C@@H]1CSSC[C@H](NC(=O)[C@H](N)Cc2ccccc2)C(=O)N[C@@H](Cc2ccccc2)C(=O)N[C@H](Cc2c[nH]c3ccccc23)C(=O)N[C@@H](CCCCN)C(=O)N[C@@H]([C@@H](C)O)C(=O)N1)C(N)=O
IC50 (Rattus norvegicus): 0.00016 µM

C[C@@H](O)[C@H](NC(=O)[C@@H]1CSSC[C@H](NC(=O)[C@@H](N)Cc2ccc(O)cc2)C(=O)N[C@@H](Cc2ccccc2)C(=O)N[C@H](Cc2c[nH]c3ccccc23)C(=O)N[C@@H](CCCCN)C(=O)N[C@@H]([C@@H](C)O)C(=O)N1)C(N)=O (H-YCF[dW]KTCT-NH2; disulfide 2-7)
IC50 (Rattus norvegicus): 0.00111 µM

C[C@@H](O)[C@H](NC(=O)[C@@H]1CSSC[C@H](NC(=O)[C@@H](N)Cc2ccc(O)cc2)C(=O)N[C@@H](Cc2ccccc2)C(=O)N[C@H](Cc2c[nH]c3ccccc23)C(=O)N[C@@H](CCCCN)C(=O)N[C@@H]([C@@H](C)O)C(=O)N1C)C(N)=O (H-YCF[dW]KT[NMeC]T-NH2; disulfide 2-7)
Kd [4]: 0.0562 µM

C[C@@H](O)[C@H](NC(=O)[C@@H]1CSSC[C@H](NC(=O)[C@@H](N)Cc2ccc(O)cc2)C(=O)N[C@@H](Cc2ccccc2)C(=O)N[C@H](Cc2c[nH]c3ccccc23)C(=O)N[C@@H](CCCCN)C(=O)N(C)[C@@H]([C@@H](C)O)C(=O)N1)C(N)=O (H-YCF[dW]K[NMeT]CT-NH2; disulfide 2-7)
Kd [2]: 1 µM

C[C@@H](O)[C@H](NC(=O)[C@@H]1CSSC[C@H](NC(=O)[C@@H](N)Cc2ccc(O)cc2)C(=O)N[C@@H](Cc2ccccc2)C(=O)N[C@H](Cc2c[nH]c3ccccc23)C(=O)N(C)[C@@H](CCCCN)C(=O)N[C@@H]([C@@H](C)O)C(=O)N1)C(N)=O (H-YCF[dW][NMeK]TCT-NH2; disulfide 2-7)
IC50 (Rattus norvegicus): 0.0274 µM

CN[C@@H](Cc1ccc(O)cc1)C(=O)N[C@H]1CSSC[C@@H](C(=O)N[C@H](C(N)=O)[C@@H](C)O)NC(=O)[C@H]([C@@H](C)O)NC(=O)[C@H](CCCCN)NC(=O)[C@@H](Cc2c[nH]c3ccccc23)NC(=O)[C@H](Cc2ccccc2)NC1=O (H-[NMeY]CF[dW]KTCT-NH2; disulfide 2-7)
Kd [1]: 0.811 µM
Kd [4]: 0.00974 µM
